Source: ChEMBL document CHEMBL1806457, “Synthesis and antimicrobial evaluation of new benzofuran derivatives” (2011)
Converted amounts (≈) assume the structure as drawn.

Columns and labels:
Type in all cases: functional
Bacillus subtilis = assay: Antibacterial activity against 1 x 10^4 cfu/mL Bacillus subtilis ATCC 33712 after 24 hrs by NCCLS M7-A6 microtiter broth dilution method; details: ATCC 33712, 24 h
Staphylococcus aureus [1] = assay: Antibacterial activity against 1 x 10^4 cfu/mL Staphylococcus aureus ATCC 29213 after 24 hrs by NCCLS M7-A6 microtiter broth dilution method; details: ATCC 29213, 24 h
Candida albicans = assay: microbe, parasite or virus in culture; details: ATCC 6258, 48 h
Staphylococcus aureus [2] = assay: Antibacterial activity against 1 x 10^4 cfu/mL methicillin-resistant Staphylococcus aureus ATCC 700699 after 24 hrs by NCCLS M7-A6 microtiter broth dilution method; details: ATCC 700699, 24 h
Outline: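 Bacteria pre-cultured in LB broth 24 h at 37 °C. Colonies suspended in sterile saline and adjusted to 0.5 McFarland (625 nm, 1–2 × 10⁸ cfu/mL), then diluted 1:10,000 in LB. Compounds from a 4 mg/mL DMSO stock were two-fold serially diluted across a 96-well plate, 200 down to 0.39 µg/mL. MIC80 was the lowest concentration preventing visible growth (>80% inhibition).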

Escherichia coli = assay: Antibacterial activity against 1 x 10^4 cfu/mL Escherichia coli ATCC 11303 after 24 hrs by NCCLS M7-A6 microtiter broth dilution method; details: ATCC 11303, 24 h

Q: What does the source list for `COc1ccc(-c2oc3ccc(C)cc3c2C(=O)c2cc(OC)cc(OC)c2)cc1`?
A: MIC80 (Bacillus subtilis): > 200 µg/mL; MIC80 (Staphylococcus aureus [1]): > 200 µg/mL; MIC80 (Candida albicans): > 200 µg/mL; MIC80 (Staphylococcus aureus [2]): > 200 µg/mL; MIC80 (Escherichia coli): > 200 µg/mL

Q: `COc1ccc(-c2oc3ccc(C)cc3c2C(=O)c2ccc(O)cc2)cc1` was tested. Which MIC80 (Bacillus subtilis) did it give?
A: Its MIC80 is 0.78 µg/mL (≈ 2.18 µM).

Q: What about the MIC80 (Staphylococcus aureus [1]) of the same compound?
A: Its MIC80 is less than 0.39 µg/mL.

Q: And the MIC80 (Candida albicans)?
A: Its MIC80 is greater than 200 µg/mL.

Q: What about the MIC80 (Staphylococcus aureus [2]) of the same compound?
A: Its MIC80 is 0.78 µg/mL (≈ 2.18 µM).

Q: What about the MIC80 (Escherichia coli) of the same compound?
A: The MIC80 was 0.78 µg/mL (≈ 2.18 µM).

Q: `CO/N=C(\C(=O)N[C@@H]1C(=O)N2C(C(=O)O)=C(COC(C)=O)CS[C@H]12)c1csc(N)n1` [CEFOTAXIME] was tested. Which MIC80 (Bacillus subtilis) did it give?
A: The MIC80 was 0.78 µg/mL (≈ 1.71 µM).

Q: And the MIC80 (Staphylococcus aureus [1])?
A: The MIC80 was 3.12 µg/mL (≈ 6.85 µM).

Q: What about the MIC80 (Staphylococcus aureus [2]) of the same compound?
A: Its MIC80 is 3.12 µg/mL (≈ 6.85 µM).

Q: And the MIC80 (Escherichia coli)?
A: The MIC80 was greater than 200 µg/mL.

Q: Which results are given for `CC1(C)S[C@@H]2[C@H](NC(=O)Cc3ccccc3)C(=O)N2[C@H]1C(=O)[O-].[Na+]` [PENICILLIN G SODIUM]?
A: MIC80 (Bacillus subtilis): < 0.39 µg/mL; MIC80 (Staphylococcus aureus [1]): 3.12 µg/mL; MIC80 (Staphylococcus aureus [2]): 3.12 µg/mL; MIC80 (Escherichia coli): 0.78 µg/mL

Q: Which results are given for `COc1ccc(-c2oc3ccc(C)cc3c2C(=O)c2cc(OC)c(OC)c(OC)c2)cc1`?
A: MIC80 (Bacillus subtilis): > 200 µg/mL; MIC80 (Staphylococcus aureus [1]): > 200 µg/mL; MIC80 (Candida albicans): > 200 µg/mL; MIC80 (Staphylococcus aureus [2]): > 200 µg/mL; MIC80 (Escherichia coli): > 200 µg/mL

Q: For `COc1ccc(-c2oc3ccc(C)cc3c2C(=O)c2cc(Cl)cc(Cl)c2)cc1`, which MIC80 (Bacillus subtilis) is on record?
A: Its MIC80 is greater than 200 µg/mL.

Q: And the MIC80 (Staphylococcus aureus [1])?
A: Its MIC80 is greater than 200 µg/mL.

Q: And the MIC80 (Candida albicans)?
A: The MIC80 was greater than 200 µg/mL.

Q: What about the MIC80 (Staphylococcus aureus [2]) of the same compound?
A: The MIC80 was greater than 200 µg/mL.

Q: What about the MIC80 (Escherichia coli) of the same compound?
A: Its MIC80 is greater than 200 µg/mL.

Q: Which results are given for `COc1ccc(-c2oc3ccc(C)cc3c2C(=O)c2ccc(O)c(I)c2)cc1`?
A: MIC80 (Bacillus subtilis): 1.56 µg/mL (≈ 3.22 µM); MIC80 (Staphylococcus aureus [1]): 0.78 µg/mL (≈ 1.61 µM); MIC80 (Candida albicans): > 200 µg/mL; MIC80 (Staphylococcus aureus [2]): 0.78 µg/mL (≈ 1.61 µM); MIC80 (Escherichia coli): 3.12 µg/mL (≈ 6.44 µM)

Q: Which results are given for `COc1ccc(-c2oc3ccc(C)cc3c2C(=O)c2cc(O)cc(OC)c2)cc1`?
A: MIC80 (Bacillus subtilis): 0.78 µg/mL (≈ 2.01 µM); MIC80 (Staphylococcus aureus [1]): < 0.39 µg/mL; MIC80 (Candida albicans): > 200 µg/mL; MIC80 (Staphylococcus aureus [2]): 0.78 µg/mL (≈ 2.01 µM); MIC80 (Escherichia coli): 0.78 µg/mL (≈ 2.01 µM)

Q: `CC(=O)N1CCN(c2ccc(OCC3COC(Cn4ccnc4)(c4ccc(Cl)cc4Cl)O3)cc2)CC1` (centres undefined) [KETOCONAZOLE] was tested. Which MIC80 (Candida albicans) did it give?
A: Its MIC80 is less than 0.39 µg/mL.

Q: Which MIC80 (Bacillus subtilis) does the source give for `CC(C)(O/N=C(\C(=O)N[C@@H]1C(=O)N2C(C(=O)[O-])=C(C[n+]3ccccc3)CS[C@H]12)c1csc(N)n1)C(=O)O` [CEFTAZIDIME] here?
A: The MIC80 was 6.25 µg/mL (≈ 11.4 µM).

Q: And the MIC80 (Staphylococcus aureus [1])?
A: The MIC80 was 0.78 µg/mL (≈ 1.43 µM).

Q: What about the MIC80 (Staphylococcus aureus [2]) of the same compound?
A: Its MIC80 is 12.5 µg/mL (≈ 22.9 µM).

Q: And the MIC80 (Escherichia coli)?
A: The MIC80 was greater than 200 µg/mL.

Q: `Oc1ccc(/C=C/c2cc(O)cc(O)c2)cc1` [RESVERATROL] was tested. Which MIC80 (Bacillus subtilis) did it give?
A: Its MIC80 is 25 µg/mL (≈ 110 µM).

Q: And the MIC80 (Staphylococcus aureus [1])?
A: The MIC80 was 25 µg/mL (≈ 110 µM).

Q: What about the MIC80 (Candida albicans) of the same compound?
A: Its MIC80 is greater than 200 µg/mL.

Q: And the MIC80 (Staphylococcus aureus [2])?
A: The MIC80 was 25 µg/mL (≈ 110 µM).

Q: And the MIC80 (Escherichia coli)?
A: The MIC80 was 25 µg/mL (≈ 110 µM).

Q: Which MIC80 (Bacillus subtilis) does the source give for `COc1ccc(C(=O)c2c(-c3ccc(OC)cc3)oc3ccc(C)cc23)cc1` here?
A: Its MIC80 is greater than 200 µg/mL.

Q: And the MIC80 (Staphylococcus aureus [1])?
A: Its MIC80 is greater than 200 µg/mL.

Q: What about the MIC80 (Candida albicans) of the same compound?
A: Its MIC80 is greater than 200 µg/mL.

Q: And the MIC80 (Staphylococcus aureus [2])?
A: The MIC80 was greater than 200 µg/mL.

Q: What about the MIC80 (Escherichia coli) of the same compound?
A: Its MIC80 is greater than 200 µg/mL.

Q: How did the MIC80 (Bacillus subtilis) turn out when `COc1ccc(-c2oc3ccc(C)cc3c2C(=O)c2cccc(OC)c2O)cc1` was run?
A: Its MIC80 is greater than 200 µg/mL.

Q: And the MIC80 (Staphylococcus aureus [1])?
A: The MIC80 was greater than 200 µg/mL.

Q: And the MIC80 (Candida albicans)?
A: Its MIC80 is greater than 200 µg/mL.

Q: And the MIC80 (Staphylococcus aureus [2])?
A: The MIC80 was greater than 200 µg/mL.

Q: And the MIC80 (Escherichia coli)?
A: Its MIC80 is greater than 200 µg/mL.

Q: `COc1ccc(-c2oc3ccc(C)cc3c2C(=O)c2cccc(OC)c2OC)cc1` was tested. Which MIC80 (Bacillus subtilis) did it give?
A: The MIC80 was greater than 200 µg/mL.

Q: And the MIC80 (Staphylococcus aureus [1])?
A: The MIC80 was greater than 200 µg/mL.

Q: And the MIC80 (Candida albicans)?
A: Its MIC80 is greater than 200 µg/mL.

Q: And the MIC80 (Staphylococcus aureus [2])?
A: Its MIC80 is greater than 200 µg/mL.

Q: And the MIC80 (Escherichia coli)?
A: The MIC80 was greater than 200 µg/mL.

Q: Which results are given for `COc1ccc(-c2oc3ccc(C)cc3c2C(=O)c2ccccc2Br)cc1`?
A: MIC80 (Bacillus subtilis): 0.78 µg/mL (≈ 1.85 µM); MIC80 (Staphylococcus aureus [1]): > 200 µg/mL; MIC80 (Candida albicans): > 200 µg/mL; MIC80 (Staphylococcus aureus [2]): > 200 µg/mL; MIC80 (Escherichia coli): > 200 µg/mL

Q: What does the source list for `COc1ccc(-c2oc3ccc(C)cc3c2C(=O)c2ccc(Cl)cc2)cc1`?
A: MIC80 (Bacillus subtilis): > 200 µg/mL; MIC80 (Staphylococcus aureus [1]): > 200 µg/mL; MIC80 (Candida albicans): > 200 µg/mL; MIC80 (Staphylococcus aureus [2]): > 200 µg/mL; MIC80 (Escherichia coli): > 200 µg/mL

Q: `COc1ccc(-c2oc3ccc(C)cc3c2C(=O)c2ccc(O)c(C)c2)cc1` was tested. Which MIC80 (Bacillus subtilis) did it give?
A: The MIC80 was 1.56 µg/mL (≈ 4.19 µM).

Q: And the MIC80 (Staphylococcus aureus [1])?
A: The MIC80 was 0.78 µg/mL (≈ 2.09 µM).

Q: What about the MIC80 (Candida albicans) of the same compound?
A: Its MIC80 is greater than 200 µg/mL.

Q: And the MIC80 (Staphylococcus aureus [2])?
A: The MIC80 was 0.78 µg/mL (≈ 2.09 µM).

Q: And the MIC80 (Escherichia coli)?
A: Its MIC80 is 0.78 µg/mL (≈ 2.09 µM).

Q: How did the MIC80 (Bacillus subtilis) turn out when `COc1ccc(-c2oc3ccc(C)cc3c2C(=O)c2cc(F)c(F)cc2Br)cc1` was run?
A: Its MIC80 is greater than 200 µg/mL.

Q: What about the MIC80 (Staphylococcus aureus [1]) of the same compound?
A: The MIC80 was greater than 200 µg/mL.

Q: And the MIC80 (Candida albicans)?
A: Its MIC80 is greater than 200 µg/mL.

Q: What about the MIC80 (Staphylococcus aureus [2]) of the same compound?
A: Its MIC80 is greater than 200 µg/mL.

Q: What about the MIC80 (Escherichia coli) of the same compound?
A: Its MIC80 is greater than 200 µg/mL.

Q: For `Clc1ccc(COC(Cn2ccnc2)c2ccc(Cl)cc2Cl)c(Cl)c1.O=[N+]([O-])O` (centres undefined) [MICONAZOLE NITRATE], which MIC80 (Candida albicans) is on record?
A: The MIC80 was less than 0.39 µg/mL.
